From ChEMBL document CHEMBL4152184, “NB 06: From a simple lysosomotropic aSMase inhibitor to tools for elucidating the role of lysosomes in signaling apoptosis and LPS-induced inflammation” (Eur J Med Chem, 2018)
Calls of active or inactive are those of the source. The calls are words filed in the database; no cut-off is given here.

Tests used:
MONO-MAC-6 [1] = assay: Downregulation of TNFalpha mRNA expression level in human MONO-MAC-6 cells at 5 uM incubated for 30 mins measured after 2 hrs by qRT-PCR method relative to control; assay type: functional
MONO-MAC-6 [2] = assay: Downregulation of CXCL2 mRNA expression level in human MONO-MAC-6 cells at 5 uM incubated for 30 mins measured after 2 hrs by qRT-PCR method relative to control; assay type: functional
MONO-MAC-6 [3] = assay: Upregulation of CXCL3 mRNA expression level in LPS-stimulated human MONO-MAC-6 cells at 5 uM preincubated for 30 mins followed by LPS stimulation measured after 6 hrs by oligonucleotide array hybridization assay (reference value: 5.74); assay type: functional
MONO-MAC-6 [4] = assay: Upregulation of CXCL2 mRNA expression level in LPS-stimulated human MONO-MAC-6 cells at 5 uM preincubated for 30 mins followed by LPS stimulation measured after 4 hrs by oligonucleotide array hybridization assay (reference value: 13.17); assay type: functional
MONO-MAC-6 [5] = assay: Upregulation of CXCL10 mRNA expression level in LPS-stimulated human MONO-MAC-6 cells at 5 uM preincubated for 30 mins followed by LPS stimulation measured after 1 hr by oligonucleotide array hybridization assay (reference value: 1.18); assay type: functional
MONO-MAC-6 [6] = assay: Upregulation of TNFalpha mRNA expression level in LPS-stimulated human MONO-MAC-6 cells at 5 uM preincubated for 30 mins followed by LPS stimulation measured after 2 hrs by qRT-PCR method (reference value: 3.10); assay type: functional
MONO-MAC-6 [7] = assay: Downregulation of IL23A mRNA expression level in human MONO-MAC-6 cells at 5 uM incubated for 30 mins measured after 2 hrs by qRT-PCR method relative to control; assay type: functional
MONO-MAC-6 [8] = assay: Downregulation of CCL20 mRNA expression level in LPS-stimulated human MONO-MAC-6 cells at 5 uM preincubated for 30 mins followed by LPS stimulation measured after 6 hrs by oligonucleotide array hybridization assay (reference value: 5.78); assay type: functional
Procedure, shortened: (§1)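 Total RNA was isolated, transcribed and labeled with DY-647 dye, then co-hybridized with DY-548-labeled cDNA from untreated cells on an inflammation oligonucleotide chip (780 gene probes). Differential expression >1.5 was taken as significant.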

MONO-MAC-6 [9] = assay: Decrease in inflammation-related genes in LPS-stimulated human MONO-MAC-6 cells preincubated for 30 mins followed by LPS stimulation measured after 6 hrs by microarray analysis; assay type: functional, cell-based; procedure, shortened: as §1
MONO-MAC-6 [10] = assay: Upregulation of IL-6 mRNA expression level in LPS-stimulated human MONO-MAC-6 cells at 5 uM preincubated for 30 mins followed by LPS stimulation measured after 2 hrs by qRT-PCR method (reference value: […]); assay type: functional
MONO-MAC-6 [11] = assay: Upregulation of CXCL10 mRNA expression level in LPS-stimulated human MONO-MAC-6 cells at 5 uM preincubated for 30 mins followed by LPS stimulation measured after 6 hrs by oligonucleotide array hybridization assay (reference value: 1.57); assay type: functional
[12] = biological target: T1, Acid ceramidase (Homo sapiens) (UniProt Q13510); assay: Inhibition of TNFalpha-stimulated acid ceramidase in human PBMC assessed as ratio of C24:1-ceramide/lipid phosphate level at 10 uM preincubated for 30 mins followed by TNFalpha stimulation measured after 4 hrs by HPLC method (reference value: 3.05); assay type: cell-based
T1 sequence (whole entry): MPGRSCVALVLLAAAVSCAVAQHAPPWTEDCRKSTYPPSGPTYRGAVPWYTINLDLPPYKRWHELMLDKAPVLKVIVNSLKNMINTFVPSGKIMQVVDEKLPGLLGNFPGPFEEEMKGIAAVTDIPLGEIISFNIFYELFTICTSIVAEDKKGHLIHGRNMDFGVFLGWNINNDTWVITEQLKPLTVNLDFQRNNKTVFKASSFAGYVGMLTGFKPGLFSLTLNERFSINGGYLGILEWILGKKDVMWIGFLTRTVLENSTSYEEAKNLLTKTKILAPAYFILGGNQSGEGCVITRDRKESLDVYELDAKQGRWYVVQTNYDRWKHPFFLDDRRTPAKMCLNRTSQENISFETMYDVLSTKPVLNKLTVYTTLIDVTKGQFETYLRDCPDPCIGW
Procedure, shortened: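 Human macrophages from primary culture were preincubated 30 min with 10 µM compound. They were then stimulated 4 h with mmLDL (54 µg/mL), TNFalpha (3 ng/mL) or exogenous C6-ceramide (10 µM), or left unstimulated. Individual ceramide species (C16 and C24:1) were quantified in the cell lipid extracts.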

MONO-MAC-6 [13] = assay: Upregulation of IL23A mRNA expression level in LPS-stimulated human MONO-MAC-6 cells at 5 uM preincubated for 30 mins followed by LPS stimulation measured after 2 hrs by qRT-PCR method (reference value: 1.39); assay type: functional
MONO-MAC-6 [14] = assay: Downregulation of CXCL2 mRNA expression level in LPS-stimulated human MONO-MAC-6 cells at 5 uM preincubated for 30 mins followed by LPS stimulation measured after 6 hrs by oligonucleotide array hybridization assay (reference value: 9.41); assay type: functional; procedure, shortened: as §1
[15] = biological target: T1, Acid ceramidase (Homo sapiens); assay: Inhibition of C2-dihydroceramide-stimulated acid ceramidase in human PBMC assessed as reduction in C16-ceramide level at 10 uM preincubated for 30 mins followed by C2-dihydroceramide stimulation measured after 4 hrs by HPLC method; assay type: cell-based
MONO-MAC-6 [16] = assay: Downregulation of CXCL2 mRNA expression level in human MONO-MAC-6 cells at 5 uM incubated for 30 mins measured after 4 hrs by oligonucleotide array hybridization assay relative to control; assay type: functional; procedure, shortened: as §1
MONO-MAC-6 [17] = assay: Downregulation of CCL4 mRNA expression level in human MONO-MAC-6 cells at 5 uM incubated for 30 mins measured after 6 hrs by oligonucleotide array hybridization assay relative to control; assay type: functional; procedure, shortened: as §1
[18] = biological target: T2, Sphingomyelin phosphodiesterase (Homo sapiens) (UniProt P17405); assay: Inhibition of TNFalpha-stimulated acid sphingomyelinase in human PBMC lysates at 2 to 50 uM preincubated for 30 mins followed by TNFalpha stimulation measured after 4 hrs by YO-PRO-1/Hoechst 33342 staining based assay
T2 sequence (whole entry): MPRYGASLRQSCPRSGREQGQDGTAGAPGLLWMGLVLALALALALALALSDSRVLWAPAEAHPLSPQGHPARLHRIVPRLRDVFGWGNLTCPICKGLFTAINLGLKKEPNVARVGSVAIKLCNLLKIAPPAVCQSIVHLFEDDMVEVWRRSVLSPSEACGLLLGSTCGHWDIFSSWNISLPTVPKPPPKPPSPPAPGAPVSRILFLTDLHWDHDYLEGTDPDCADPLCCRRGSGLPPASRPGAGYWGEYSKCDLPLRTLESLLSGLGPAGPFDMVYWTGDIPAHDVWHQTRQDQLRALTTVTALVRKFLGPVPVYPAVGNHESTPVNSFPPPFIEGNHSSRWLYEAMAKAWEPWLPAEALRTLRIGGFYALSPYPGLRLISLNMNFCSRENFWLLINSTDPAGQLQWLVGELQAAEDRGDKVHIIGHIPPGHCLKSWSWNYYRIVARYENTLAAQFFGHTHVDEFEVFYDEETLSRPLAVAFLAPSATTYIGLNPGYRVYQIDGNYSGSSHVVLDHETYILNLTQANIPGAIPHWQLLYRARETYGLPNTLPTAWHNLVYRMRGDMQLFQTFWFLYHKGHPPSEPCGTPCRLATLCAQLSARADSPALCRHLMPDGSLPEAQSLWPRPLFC

## COc1ccc(CCN(C)CCCn2c3ccccc3c3ccccc32)cc1
MONO-MAC-6 [1]
  fold change (FC): 3.78
MONO-MAC-6 [2]
  fold change (FC): 1.27
MONO-MAC-6 [3]
  fold change (FC): 1.15
MONO-MAC-6 [4]
  fold change (FC): 5.82
MONO-MAC-6 [5]
  fold change (FC): 1.69
MONO-MAC-6 [6]
  fold change (FC): 1.34
MONO-MAC-6 [7]
  fold change (FC): 1.24
MONO-MAC-6 [8]
  fold change (FC): 1.07
MONO-MAC-6 [9]
  Activity: Active
MONO-MAC-6 [10]
  fold change (FC): 6.12
MONO-MAC-6 [11]
  fold change (FC): 1.12
[12]
  Ratio: 1.28
MONO-MAC-6 [13]
  fold change (FC): 1.87
MONO-MAC-6 [14]
  fold change (FC): 1.01
[15]
  inhibition: inactive
MONO-MAC-6 [16]
  fold change (FC): 2.28
MONO-MAC-6 [17]
  fold change (FC): 7.41
[18]
  inhibition: Active
